Experimental data pooled from the literature.
Compare with care: the assays were run in different laboratories. In brackets after ≈: the same amount, converted by molar mass.
CYP3A7: Cytochrome P450 3A7 (CYP3A7, Homo sapiens, UniProt P24462)

O=[N+]([O-])c1cccc(/C=N/c2c(-c3ccccc3)nc3ccc(Cl)cn23)c1  CC50 (MT4; cell growth or viability, MTT; 5 days): 82.1 µg/mL (≈ 218 µM)
COc1ccc2c(O[C@@H]3C[C@H]4C(=O)N[C@]5(C(=O)NS(=O)(=O)C6CC6)C[C@H]5/C=C\CCCCN(C)C(=O)[C@@H]4C3)cc(-c3nc(C(C)C)cs3)nc2c1C  inhibition (CYP3A7; enzyme activity, inhibitor, fluorescence; 20 µM, 10 min, pH 7.4): ≥ 50%
Cc1ccc(Cn2cc(C(=O)NN)c(=O)c3cc(Oc4ccccc4)ccc32)cc1  compound remaining (metabolic stability; male CD-1 mouse, liver microsomes; 1 µM, 30 min): 96%
Oc1ccccc1/C=N/c1c(-c2ccccc2)nc2ccc(Cl)cn12  CC50 (MT4; cell growth or viability, MTT; 5 days): 17.9 µg/mL (≈ 51.5 µM)
N#C[C@@]12C[C@@H]1[C@@H](n1cnc3c(N[C@@H](C4CCC4)C4CC4)nc(I)nc31)[C@H](O)[C@@H]2O  compound remaining (metabolic stability; mouse, liver microsomes; 1 h): 72.6%
CC(C)(C)OC(=O)N[C@H]1CCCCC/C=C\[C@@H]2C[C@@]2(C(=O)NS(=O)(=O)C2CC2)NC(=O)[C@@H]2C[C@@H](OC(=O)N3Cc4cccc(F)c4C3)CN2C1=O  inhibition (CYP3A7; enzyme activity, inhibitor, fluorescence; 20 µM, 10 min, pH 7.4): ≥ 50%
N#Cc1cnn2c(Nc3cn(CCN4CCCC4)cn3)cc(Nc3cccc(-n4cnnc4)c3)nc12  compound remaining (metabolic stability; male CD-1 mouse, liver microsomes; 5 µM, 30 min, pH 7.4): 67%
C=C[C@@H]1C[C@]1(NC(=O)[C@@H]1C[C@@H](Oc2ncc(OC)c3ccc(Cl)cc23)CN1C(=O)[C@@H](NC(=O)OC(C)(C)C)C(C)(C)C)C(=O)NS(=O)(=O)C1CC1  inhibition (CYP3A7; enzyme activity, inhibitor, fluorescence; 20 µM, 10 min, pH 7.4): ≥ 50%
C[C@@H](N)CN(C)c1ccc(Nc2cc(NC3CC3)n3ncc(C#N)c3n2)cc1-n1cnnc1  compound remaining (metabolic stability; male CD-1 mouse, liver microsomes; 5 µM, 30 min, pH 7.4): 84%
COC[C@H]1C[C@@H](c2ncc(-c3ccc4c(c3)COc3cc5c(ccc6nc([C@@H]7CC[C@H](C)N7C(=O)[C@@H](NC(=O)OC)C(C)C)[nH]c65)cc3-4)[nH]2)N(C(=O)[C@H](NC(=O)OC)c2ccccc2)C1  inhibition (CYP3A7; enzyme activity, inhibitor, fluorescence; 20 µM, 10 min, pH 7.4): ≥ 50%
O=[N+]([O-])c1ccccc1/C=N/c1c(-c2ccccc2)nc2ccc(Cl)cn12  CC50 (MT4; cell growth or viability, MTT; 5 days): > 125 µg/mL
CCN(CCN)c1ccc(Nc2cc(NC3CC3)n3ncc(C#N)c3n2)cc1-n1cnnc1  compound remaining (metabolic stability; male CD-1 mouse, liver microsomes; 5 µM, 30 min, pH 7.4): 92%
